In ChEMBL document CHEMBL4406919, “Structure-Based Design of Selective, Covalent G Protein-Coupled Receptor Kinase 5 Inhibitors” (ACS Med Chem Lett, 2019) one finds IC50 and Ratio IC50 data, which are given here for 17 compounds.

Where only a bound is given, the exact number is not on record here.

By IC50 is commonly meant the midpoint of a concentration-inhibition curve.

The target in test [1] is T1, Rhodopsin kinase GRK1 (Bos taurus, UniProt P28327).
T1 sequence (P28327 whole entry): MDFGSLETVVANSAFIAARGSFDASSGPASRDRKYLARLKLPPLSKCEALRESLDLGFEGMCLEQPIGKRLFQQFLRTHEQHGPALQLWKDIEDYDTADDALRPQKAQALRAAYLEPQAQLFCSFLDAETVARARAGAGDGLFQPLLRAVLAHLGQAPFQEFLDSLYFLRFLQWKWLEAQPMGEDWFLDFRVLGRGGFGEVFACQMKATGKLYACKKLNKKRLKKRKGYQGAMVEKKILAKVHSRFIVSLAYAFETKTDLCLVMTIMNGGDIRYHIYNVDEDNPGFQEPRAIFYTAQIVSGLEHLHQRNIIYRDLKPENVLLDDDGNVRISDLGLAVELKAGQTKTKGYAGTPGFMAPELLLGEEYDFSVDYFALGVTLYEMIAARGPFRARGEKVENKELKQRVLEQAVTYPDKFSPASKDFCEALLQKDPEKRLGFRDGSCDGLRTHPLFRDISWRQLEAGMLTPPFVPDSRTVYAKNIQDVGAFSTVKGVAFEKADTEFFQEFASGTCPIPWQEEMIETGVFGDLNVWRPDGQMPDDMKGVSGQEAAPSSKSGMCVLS
The test can be described thus: Displacement of BODIPY TR-ADP from bovine GRK1 (1 to 535 residues) preincubated for 10 mins followed by compound addition and measured after 10 to 15 mins by fluorescence polarization displacement assay. For orientation: In fluorescence polarisation assays a small probe gives low polarisation when free and higher when bound to something large.

For test [2], the target named is T2, G protein-coupled receptor kinase 5 (Homo sapiens, UniProt P34947). The test can be described thus: Displacement of BODIPY TR-ADP from GRK5 (unknown origin) preincubated for 10 mins followed by compound addition and measured after 10 to 15 mins by fluorescence polarization displacement assay.
In test [3] the target is T3, Beta-adrenergic receptor kinase 1 (Bos taurus, UniProt P21146).
T3 sequence (P21146 whole entry): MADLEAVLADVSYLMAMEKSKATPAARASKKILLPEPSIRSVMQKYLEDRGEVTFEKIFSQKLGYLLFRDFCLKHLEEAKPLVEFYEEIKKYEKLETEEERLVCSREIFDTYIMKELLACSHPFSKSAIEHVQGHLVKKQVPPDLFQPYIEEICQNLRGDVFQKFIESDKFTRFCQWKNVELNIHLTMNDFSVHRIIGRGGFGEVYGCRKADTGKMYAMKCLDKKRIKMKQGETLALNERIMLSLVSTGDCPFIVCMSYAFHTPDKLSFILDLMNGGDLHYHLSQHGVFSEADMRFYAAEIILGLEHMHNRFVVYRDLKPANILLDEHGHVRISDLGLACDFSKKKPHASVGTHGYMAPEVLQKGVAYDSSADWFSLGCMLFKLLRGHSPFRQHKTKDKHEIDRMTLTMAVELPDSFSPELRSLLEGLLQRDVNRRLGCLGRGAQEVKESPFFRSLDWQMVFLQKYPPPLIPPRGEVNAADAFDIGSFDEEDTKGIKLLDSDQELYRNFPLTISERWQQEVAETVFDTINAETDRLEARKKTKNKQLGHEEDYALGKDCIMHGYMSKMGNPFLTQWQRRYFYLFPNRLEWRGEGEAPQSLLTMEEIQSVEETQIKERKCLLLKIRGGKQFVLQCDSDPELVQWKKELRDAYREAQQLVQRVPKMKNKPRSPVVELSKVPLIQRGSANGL
Kind of test: Inhibition of bovine GRK2 using tubulin as substrate measured after 4 hrs by [gamma-32P]-ATP assay. An outline of the steps: (§1)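 Radiometric kinase assay using tubulin as phosphoacceptor and [γ-32P]ATP. Inhibitor was preincubated with the kinase for the stated time (here 4 h) before the reaction. IC50 came from dose–response curves. Most runs were three independent experiments in duplicate; some GRK5/GRK6 4 h runs were done twice in duplicate.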

Test [4] deals with T2, G protein-coupled receptor kinase 5. Kind of test: Inhibition of human GRK5 using tubulin as substrate measured after 4 hrs by [gamma-32P]-ATP assay.
The nature of test [5]: Inhibition of bovine GRK6 using tubulin as substrate measured after 4 hrs by [gamma-32P]-ATP assay. Details: species or system Bos taurus. An outline of the steps:
as §1

The nature of test [6]: Selectivity index, ratio of IC50 for bovine GRK2 to IC50 for human GRK5. An outline of the steps:
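Selectivity is the GRK2 IC50 divided by the GRK5 IC50. Both values come from the tubulin/[γ-32P]ATP radiometric assay. The GRK5 value used is from the longest inhibitor preincubation tested.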

Test [7] has as its target T1, Rhodopsin kinase GRK1. The test can be described thus: Inhibition of bovine GRK1 using tubulin as substrate measured after 4 hrs by [gamma-32P]-ATP assay. A digest of the protocol:
as §1

The target in test [8] is G protein-coupled receptor kinase 5 (Bos taurus, UniProt P43249, C474S). Kind of test: Inhibition of bovine GRK5 C474S mutant using tubulin as substrate measured after 4 hrs by [gamma-32P]-ATP assay.
Chain of G protein-coupled receptor kinase 5 (Bos taurus, UniProt P43249, C474S) (P43249 whole entry C474S): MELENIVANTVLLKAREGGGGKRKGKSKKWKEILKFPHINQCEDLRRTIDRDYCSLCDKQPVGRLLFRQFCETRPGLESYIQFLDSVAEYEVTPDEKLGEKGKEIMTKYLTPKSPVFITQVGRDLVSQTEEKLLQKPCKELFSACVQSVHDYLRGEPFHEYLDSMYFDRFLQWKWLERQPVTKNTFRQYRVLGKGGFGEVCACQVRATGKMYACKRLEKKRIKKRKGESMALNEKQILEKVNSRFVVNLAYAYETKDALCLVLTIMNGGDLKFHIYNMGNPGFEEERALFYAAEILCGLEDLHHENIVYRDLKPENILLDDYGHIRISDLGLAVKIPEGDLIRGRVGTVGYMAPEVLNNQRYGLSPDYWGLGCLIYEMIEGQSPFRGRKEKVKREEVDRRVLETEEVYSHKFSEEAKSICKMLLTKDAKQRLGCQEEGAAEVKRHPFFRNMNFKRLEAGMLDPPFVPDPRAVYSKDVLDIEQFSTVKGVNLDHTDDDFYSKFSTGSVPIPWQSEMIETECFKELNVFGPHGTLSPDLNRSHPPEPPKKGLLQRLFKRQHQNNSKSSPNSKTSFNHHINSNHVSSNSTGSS

T2 sequence (P34947 whole entry): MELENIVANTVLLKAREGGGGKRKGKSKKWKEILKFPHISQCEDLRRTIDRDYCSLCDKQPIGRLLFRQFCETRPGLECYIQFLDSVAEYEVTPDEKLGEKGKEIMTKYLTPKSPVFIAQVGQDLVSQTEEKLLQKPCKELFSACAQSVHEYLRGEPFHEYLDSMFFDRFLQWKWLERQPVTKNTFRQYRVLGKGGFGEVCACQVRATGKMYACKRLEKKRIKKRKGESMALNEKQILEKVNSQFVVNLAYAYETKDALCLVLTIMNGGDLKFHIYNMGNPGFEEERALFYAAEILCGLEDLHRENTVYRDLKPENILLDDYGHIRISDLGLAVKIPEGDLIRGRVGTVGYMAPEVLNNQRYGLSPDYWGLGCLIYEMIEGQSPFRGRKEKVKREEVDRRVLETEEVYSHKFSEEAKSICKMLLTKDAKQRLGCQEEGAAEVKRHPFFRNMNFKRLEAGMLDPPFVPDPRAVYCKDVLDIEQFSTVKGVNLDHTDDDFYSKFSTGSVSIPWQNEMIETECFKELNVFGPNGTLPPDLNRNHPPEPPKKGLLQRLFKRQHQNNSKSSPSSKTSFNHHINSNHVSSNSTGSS

For `CCCN1CCC(c2ccc(Nc3nc(Nc4cc(F)ccc4C(N)=O)c4cc[nH]c4n3)c(OC)c2)CC1` [GSK-1326255A], the IC50 was above 100 µM at Rhodopsin kinase GRK1 [1] and 2.5 µM in test [2].

In the case of `CC#CC(=O)NCc1ccc(OC)c(Nc2nc(Nc3ccccc3C(=O)NC)c3cc[nH]c3n2)c1`, the IC50 in test [3], in test [4] and in test [5] was above 100 µM in each case.

For the compound `CNC(=O)c1ccccc1Nc1nc(Nc2cc(CNC(=O)/C=C/CN(C)C)ccc2OC)nc2[nH]ccc12`, the IC50 in test [3] came to 2.1 µM; in test [4], 4.8 µM; in test [5] it was 2.6 µM. Besides, the Ratio IC50 in test [6] came out at 0.4.

For `C=CS(=O)(=O)NCc1ccc(Nc2nc(Nc3ccccc3C(=O)NC)c3cc[nH]c3n2)c(OC)c1`, the IC50 in test [3] is above 100 µM; in test [5], 7.7 µM.

Regarding `CCCN1CCC(Oc2cc(Nc3nc(Nc4cccc(F)c4C(N)=O)c4cc[nH]c4n3)c(OC)cc2Cl)CC1` [GSK-1713088A], in test [2], the IC50 was found to be 3.2 µM. This counts as single-digit micromolar.

Turning to `C=CS(=O)(=O)NCc1ccc(OC)c(Nc2nc(Nc3ccccc3C(=O)NC)c3cc[nH]c3n2)c1`, the results for the IC50 in test [3], in test [4] and in test [5] were above 100 µM, 7.1 µM and 2.5 µM, respectively. In addition, the Ratio IC50 in test [6] is above 14.

With `C=CC(=O)NCc1ccc(Nc2nc(Nc3ccccc3C(=O)NC)c3cc[nH]c3n2)c(OC)c1`, the IC50 in test [3] and in test [5] was above 100 µM each time.

As for `COc1cc2c(cc1Nc1nc(Nc3ccsc3C(N)=O)c3cc[nH]c3n1)N(C(=O)CN(C)C)CCC2(C)C` [GSK-2163632A], the IC50 was 0.13 µM at Rhodopsin kinase GRK1 [1] and 3.2 µM in test [2].

In the case of `C=CC(=O)Nc1ccc(Nc2nc(Nc3ccccc3C(N)=O)c3cc[nH]c3n2)c(OC)c1`, the IC50 in test [5] is 0.41 µM.

Consider `CNC(=O)c1ccccc1Nc1nc(Nc2ccc(CNC(=O)/C=C/CN(C)C)cc2OC)nc2[nH]ccc12`, for which the IC50 in test [3] and in test [5] was above 100 µM throughout.

Turning to `COc1ccc(NC(=O)/C=C/CN(C)C)cc1Nc1nc(Nc2ccccc2C(N)=O)c2cc[nH]c2n1`, the IC50 in test [3] was 2.7 µM; against Rhodopsin kinase GRK1 [7], 2.1 µM.

Turning to `C=CC(=O)NCc1ccc(OC)c(Nc2nc(Nc3ccccc3C(=O)NC)c3cc[nH]c3n2)c1`, the results for the IC50 in test [3] and in test [5] were 3.2 µM and 18 µM, respectively.

For `CCC(=O)NCc1ccc(OC)c(Nc2nc(Nc3ccccc3C(=O)NC)c3cc[nH]c3n2)c1`, the IC50 in test [3] was 2.9 µM; in test [4] it was above 100 µM; in test [5], above 100 µM. The Ratio IC50 in test [6] was below 0.01.

Turning to `CC#CC(=O)NCc1ccc(Nc2nc(Nc3ccccc3C(=O)NC)c3cc[nH]c3n2)c(OC)c1`, the concentration for half-maximal inhibition (IC50) in test [3] and in test [5] was above 100 µM in each case.

Compound `CCC(=O)Nc1ccc(OC)c(Nc2nc(Nc3ccccc3C(N)=O)c3cc[nH]c3n2)c1` displayed an IC50 in test [5] above 100 µM.

`CCC(=O)NCc1ccc(Nc2nc(Nc3ccccc3C(=O)NC)c3cc[nH]c3n2)c(OC)c1`: the IC50 in test [3] is above 100 µM; in test [8], 100 µM; in test [4], above 100 µM; in test [5], above 100 µM.

Consider `COc1cc(NC(=O)/C=C/CN(C)C)ccc1Nc1nc(Nc2ccccc2C(N)=O)c2cc[nH]c2n1`, for which the IC50 in test [3] stood at 0.68 µM; at Rhodopsin kinase GRK1 [7], 0.76 µM.
